Assay outcomes as filed in PubChem BioAssay.
This is a sample that favours compounds with a hit; in the whole collection about 3.5% have one here.
PGC1a acetyl inh: PGC1a acetylation modulation, inhibitor mode; 350,000 compounds, 0.17% hits; U2OS PGC1a acetylation, AlphaScreen anti-acetyl-lysine; with virally co-expressed GCN5 acetyltransferase; inhibition, % at 15.6 µM;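 active = every replicate shows inhibition of at least 40%; inconclusive = mean inhibition at least 40% but some replicate below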;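 also: 0% = neutral control wells and 100% = positive control wells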
Env fusion inh: HIV envelope-mediated fusion inhibition | inhibition, % at 12.3 µM | AID 651610 | HeLa-JRFL Env/CEM21 cell fusion, luciferase | 360,000 compounds, 1.1% hits;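 active = mean replicate inhibition score of at least 50 and every replicate individually at or above 50; inconclusive = only one of the two criteria met; inactive = mean below 50 and not all replicates reaching 50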;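 also: 0% = plate neutral controls and 100% = maraviroc near 300 nM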
FN deposition inh: fibronectin deposition inhibition | AH1F fibroblasts, Alexa488-fibronectin deposition fluorescence, overnight | inhibition, % at 12.6 µM | 350,000 compounds, 0.086% hits;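 active = mean inhibition across replicates of 30% or more, regardless of how many single replicates reach that level; inconclusive = mean under 30% yet at least half of replicates reach 30%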;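 also: positive control wells lacked labelled fibronectin entirely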
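Material: AH1F fibroblasts assembling fluorescent fibronectin matrix; amount: 10000 AH1F cells/well; medium: DMEM, 2% serum; reagent: Alexa488-fibronectin, 24 nM final in well; dosing: single compound dose, delivered by pin transfer; incubation: 1 h adhesion, overnight exposure; detection: fluorescence after three HBSS washes, excitation 485 nm, emission 525 nm; measure: fibronectin deposition inhibition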
rRNA inh HTS: selective bacterial rRNA inhibition in E. coli; E. coli WT GFP vs humanized-ribosome RFP mutants, fluorescence, 24 h; hits give low values; DMSO median 0, no signal -100; GFP signal change (wild-type ribosome), % (no concentration beside the values); 350,000 compounds, 1.6% hits;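 active = significant combined selectivity score with lowered wild-type GFP, culture density cut under 30%, mutant RFP and density less affected; inactive = any of these conditions unmet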
PglD DTNB: PglD (C. jejuni) enzyme inhibition | purified PglD enzyme, DTNB colorimetric CoA detection | inhibition, % at 12.5 µM | 360,000 compounds, 0.098% hits | AID 602405; in the data active = inhibition above about 16%, passing the limit was not always enough; inconclusive = no clear call, values can overlap the other calls
DENV2 CPE: inhibitors of DENV2 cytopathic effect; DENV2-infected cells, cytopathic effect rescue, plate reader; CPE inhibition, % at 9.99 µM; 350,000 compounds, 1.7% hits; AID 651640; in the data active = CPE inhibition above about 20%, passing the limit was not always enough; inconclusive = no clear call, values can overlap the other calls; tested in BHK-21 cells;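 also: 0% = median of neutral control wells and 100% = median of positive control wells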
An asterisk follows results filed as active; ? = inconclusive; / = no result shown; [ ] = remark or other dose.

SMILES	PGC1a acetyl inh	Env fusion inh	FN deposition inh	rRNA inh HTS	PglD DTNB	DENV2 CPE
COc1ccc(S(=O)(=O)N(C)C[C@@H]2Oc3ccc(N(C)C)cc3C(=O)N([C@@H](C)CO)C[C@@H]2C)cc1	1	47[16.7 µM]	/	-3	-4	-1
COc1ccc(C(=O)Nc2ccc3nc(C)sc3c2)cc1OC	4	2	/	-20*	/	0
Cc1noc(C)c1S(=O)(=O)Nc1ccccc1Oc1ccccc1	/	3	11	-22*	/	8
C[C@H](CO)N1C[C@H](C)[C@H](CN(C)Cc2cncnc2)Oc2cc(-c3ccncc3)ccc2S1(=O)=O	0	12[16.7 µM]	-14	-2	-3	1
C[C@@H]1CCCCO[C@H](CN(C)S(=O)(=O)c2cn(C)cn2)[C@H](C)CN([C@@H](C)CO)C(=O)c2cc(NS(=O)(=O)c3cccs3)ccc2O1	-7	-8[16.7 µM]	/	-5	1	-1
CN(C)c1ccc(O)c2c1CC1CC3[C@@H](N(C)C)C(=O)C(C(N)=O)C(=O)[C@]3(O)C(=O)C1C2=O (stereo partly drawn)	-3	87*	-1	/	6	-3
Cc1ccc(S(=O)(=O)N2[C@@H](c3ccc(F)cc3)C(C(=O)O)=CC[C@H]2c2cccc(C)c2)cc1	24	-8	3	-25*	-5	3
O=C(/C=C/c1cccc(F)c1)Nc1cc(S(=O)(=O)N2CCOCC2)ccc1Cl	-7	-215	/	-17*	-4	-8
COC(=O)C[C@H]1CC[C@H]2[C@H](COc3ccc(NC(=O)Nc4cccc(C#N)c4)cc3C(=O)N2C)O1	-4	/	1	-7	0	-3
C[C@@H]1CCCCO[C@@H](CN(C)C(=O)Nc2ccc(C(F)(F)F)cc2)[C@H](C)CN([C@@H](C)CO)C(=O)c2cc(NC(=O)c3ccncc3)ccc2O1	1	5[16.7 µM]	8	-1	-2	76*
CN(C)CCCN(Cc1ccccc1)C(=S)Nc1cccc(C(F)(F)F)c1	-15	-5	-1	/	4	/
C[C@H]1CN([C@@H](C)CO)C(=O)c2cccc(NC(=O)CCCCCC(=O)Nc3ccccc3N)c2O[C@H]1CN(C)CC1CC1	12	/	/	7	/	-16
COC(=O)c1cn(C(=O)c2ccc(OC)c(OC)c2)c2ccccc12	/	11	4	-18	-2	26*
C[C@H](CO)N1C[C@H](C)[C@H](CN(C)Cc2ccc(-c3ccccc3)cc2)Oc2ccc(NS(=O)(=O)c3cccs3)cc2CC1=O	0	5[16.7 µM]	-12	-3	0	51*
CO[C@H]1CN(C)C(=O)c2ccc(NC(=O)NC(C)C)cc2OC[C@H](C)N(Cc2ccc(-c3ccccn3)cc2)C[C@@H]1C	-1	-26[16.7 µM]	-9	-5	/	-2
CCN(CC)c1ccc(/C=N/NC(=O)c2ccoc2C)c(O)c1	24	-176	7	-34*	-4	-1
COC(=O)c1cc2c(c3c4cc(OC)ccc4n(S(=O)(=O)c4ccccc4)c13)C(=O)N(C)C2	/	65*	-1	-9	/	6
COc1cccc(C(=O)N2C[C@H]3[C@@H](c4ccccc42)[C@H](CO)N3C(=O)c2ccc(F)cc2)c1	-4	/	5	3	-1	27*
Cc1sc2nc(C(C)C)nc(SCC(=O)N3CCN(C(=O)c4ccco4)CC3)c2c1C	-23	62*	10	/	2	/
Cc1cc(/C=C(\C#N)C(=O)N2CCOCC2)c(C)n1C1CCCC1	/	-25	-3	-22*	/	-15
CC(C)NC(=O)N1[C@@H]2CN(C(=O)c3ccncc3)c3ccccc3[C@@H]2[C@@H]1CO	4	/	/	2	-2	9
O=C(NCc1nc2ccccc2[nH]1)C1=C[C@@H](C2CC2)C[C@@H](OCc2ccc(CO)cc2)O1	-28	6[16.7 µM]	2	-27*	-4	8
Cc1cc(Cl)ccc1NNC(=O)CCc1ccccc1	5	3	9	-29*	/	3
CN1C(=O)c2cc(NC(=O)C3CCCC3)ccc2OC[C@@H]2O[C@H](CC(=O)Nc3ccccc3)CC[C@@H]21	-5	4[16.7 µM]	1	1	4	-16
C[C@H]1CN([C@@H](C)CO)C(=O)c2cccc(NS(=O)(=O)c3cccs3)c2O[C@H]1CN(C)Cc1ccncc1	-2	/	/	1	3	3
SMILES	PGC1a acetyl inh	Env fusion inh	FN deposition inh	rRNA inh HTS	PglD DTNB	DENV2 CPE
CC(C)(C)c1ccc(-n2ncc3c2CCCC3NC(=O)CN2CCCCC2=O)cc1 (stereo not drawn)	/	4	-24	0	-4	-2
CC(=NNC(=S)Nc1ccccc1)c1ccccn1	/	14	6	-12	/	-5
Cc1ccc(-c2c[n+](Cc3ccc(Cl)cc3)c3n2CCC3)cc1	/	-6	-9	/	/	-5
CC(C)CN(C[C@@H]1N[C@@H](CO)[C@@H]1c1ccccc1)C(=O)CN(C)C	-4	/	-9	0	-5	40*
COc1ccc2c3c([nH]c2c1)[C@@H](CO)N(C(=O)c1cccnc1)CC31CN(Cc2cccnc2)C1	/	-4[16.7 µM]	/	3	/	8
O=C(NNc1c(F)c(F)cc(F)c1F)C1CCN(S(=O)(=O)c2ccccc2F)CC1	/	8	-3	6	-1	43*
CC(C)NC(=O)N(C)C[C@@H]1Oc2c(NS(=O)(=O)c3ccc(F)cc3)cccc2C(=O)N([C@H](C)CO)C[C@H]1C	-5	/	2	-1	-5	11
CO[C@@H]1CN(C)C(=O)c2cc(NC(=O)Nc3cccc(F)c3)ccc2OC[C@@H](C)N(C(=O)C2CC2)C[C@H]1C	-9	-2[16.7 µM]	1	-4	0	/
O=C(NN1C(=O)/C(=C/c2cccs2)SC1=S)c1ccncc1	/	-7	-4	-29*	/	-2
CS/C(=N\S(=O)(=O)c1cccs1)Nc1cccc(Cl)c1C	11	5	-6	-44*	-4	-3
O=C(N/C(=C\c1ccccc1)C(=O)N1CCN(CCO)CC1)c1ccccc1	-2	79*	5	/	-4	/
CCCC(=O)Nc1ccc2c(c1)C(=O)N(C)C[C@@H](OC)[C@@H](C)CN(C(=O)c1ccccn1)[C@@H](C)CO2	1	-116[16.7 µM]	-6	0	/	/
C[C@H](CO)N1C[C@H](C)[C@H](CN(C)S(=O)(=O)c2ccccc2)Oc2ccc(NC(=O)Nc3cccc4ccccc34)cc2CC1=O	-6	85*[16.7 µM]	/	1	2	-2
C[C@@H]1CN([C@H](C)CO)C(=O)c2c(c3ccccc3n2C)-c2ccccc2CO[C@H]1CN(C)C(=O)Nc1ccnc(N2CCOCC2)c1	/	/	-7	-1	/	-3
COc1ccc2c3c(n(C)c2c1)[C@@H](CO)N(C(=O)c1ccc(F)cc1)CC31CN(CC2CC2)C1	/	-11[16.7 µM]	/	3	/	12
CC(C)NC(=O)Nc1ccc2c(c1)CC(=O)N([C@H](C)CO)C[C@@H](C)[C@H](CN(C)Cc1ccc(-c3ccccc3)cc1)O2	-5	4[16.7 µM]	/	4	6	-3
COCCNC(=O)C[C@H]1C[C@H]2c3cc(NC(=O)C4CCOCC4)ccc3O[C@H]2[C@@H](CO)O1	/	/	3	3	/	/
O=C(CSc1nc(C(F)(F)F)cc(=O)[nH]1)N1CCOCC1	/	/	3	16	/	-4
